Drawing on ChEMBL document CHEMBL1124253, “(8 beta)-Ergoline-8-carboxylic acid cycloalkyl esters as serotonin antagonists: structure-activity study” (J Med Chem, 1988), this text covers -Log KB for 22 molecules.

SMILES strings stand for the structures.

The assay concerns the target Serotonin 2 (5-HT2) receptor (Rattus norvegicus) (UniProt P30994+P08909+P14842). As to the kind of experiment: Binding affinity to the 5-hydroxytryptamine 2 receptor assayed by antagonism of serotonin-induced contractions in the rat jugular vein. The procedure, abridged: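 Jugular vein rings mounted in organ baths of modified Krebs solution and equilibrated 1–2 h. Control cumulative serotonin contraction curves were run, then tissues were incubated 1 h with antagonist and serotonin curves were repeated. For each antagonist concentration, K_B = [B]/(dose ratio − 1), where dose ratio = agonist ED50 with antagonist / control ED50. Values reported as −log K_B.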

Serotonin 2 (5-HT2) receptor (Rattus norvegicus), sequence (P08909 whole entry, looked up): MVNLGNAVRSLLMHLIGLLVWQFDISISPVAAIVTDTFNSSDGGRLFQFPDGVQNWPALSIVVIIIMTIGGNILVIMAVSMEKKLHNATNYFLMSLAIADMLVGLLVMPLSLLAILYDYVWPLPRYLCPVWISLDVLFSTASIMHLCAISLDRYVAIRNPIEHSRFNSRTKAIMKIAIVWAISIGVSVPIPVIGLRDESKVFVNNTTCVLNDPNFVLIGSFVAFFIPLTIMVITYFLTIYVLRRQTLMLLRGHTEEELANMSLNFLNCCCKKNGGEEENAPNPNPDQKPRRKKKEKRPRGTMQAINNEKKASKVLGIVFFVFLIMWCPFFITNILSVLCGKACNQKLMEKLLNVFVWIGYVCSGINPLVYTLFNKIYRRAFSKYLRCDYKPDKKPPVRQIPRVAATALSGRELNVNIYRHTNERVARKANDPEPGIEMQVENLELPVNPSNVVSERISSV
Serotonin 2 (5-HT2) receptor (Rattus norvegicus), sequence (P14842 whole entry, looked up): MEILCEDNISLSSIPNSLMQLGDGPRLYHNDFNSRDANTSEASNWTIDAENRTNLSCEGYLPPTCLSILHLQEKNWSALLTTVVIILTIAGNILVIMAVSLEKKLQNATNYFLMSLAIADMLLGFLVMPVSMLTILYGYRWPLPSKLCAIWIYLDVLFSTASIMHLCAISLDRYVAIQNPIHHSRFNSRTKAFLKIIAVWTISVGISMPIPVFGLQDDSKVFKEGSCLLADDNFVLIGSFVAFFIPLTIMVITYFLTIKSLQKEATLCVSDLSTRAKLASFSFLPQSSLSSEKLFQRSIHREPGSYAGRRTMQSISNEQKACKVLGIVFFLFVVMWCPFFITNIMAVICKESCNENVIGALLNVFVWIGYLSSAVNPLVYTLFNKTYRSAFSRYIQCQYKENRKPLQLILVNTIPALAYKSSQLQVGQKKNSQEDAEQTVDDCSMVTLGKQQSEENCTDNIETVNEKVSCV
Serotonin 2 (5-HT2) receptor (Rattus norvegicus), sequence (P30994 whole entry, looked up): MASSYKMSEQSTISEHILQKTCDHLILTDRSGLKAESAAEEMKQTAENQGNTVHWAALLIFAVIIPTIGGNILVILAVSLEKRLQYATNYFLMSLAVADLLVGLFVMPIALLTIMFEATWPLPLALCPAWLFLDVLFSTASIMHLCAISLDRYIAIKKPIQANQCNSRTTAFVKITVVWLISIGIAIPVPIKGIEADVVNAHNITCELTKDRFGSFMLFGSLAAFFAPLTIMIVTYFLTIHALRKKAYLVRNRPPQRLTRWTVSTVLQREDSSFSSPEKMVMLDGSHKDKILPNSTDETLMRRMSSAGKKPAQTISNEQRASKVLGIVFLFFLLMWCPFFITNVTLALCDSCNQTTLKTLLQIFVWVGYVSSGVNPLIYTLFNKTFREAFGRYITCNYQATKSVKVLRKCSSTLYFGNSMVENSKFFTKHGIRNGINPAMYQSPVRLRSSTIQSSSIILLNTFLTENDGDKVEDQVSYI

As to `CC(O)C(C)OC(=O)[C@@H]1CC2c3cccc4c3c(cn4C(C)C)CC2N(C)C1` (some centres not stated), the -Log KB came out at 10.3.

In the case of `CCN1C[C@H](C(=O)OC2CCCCC2)CC2c3cccc4c3c(cn4C(C)C)CC21` (some centres not stated), the -Log KB came out at 7.81.

In the case of `CCCN1C[C@H](C(=O)OC2CCCCC2)CC2c3cccc4c3c(cn4C(C)C)CC21` (some centres not stated), the -Log KB came out at 7.07.

In turn, `CC(C)n1cc2c3c(cccc31)C1C[C@@H](C(=O)O[C@H]3CC[C@H](C)CC3)CN(C)C1C2` (some centres not stated) came in with a -Log KB of 7.21.

Consider `CC(C)n1cc2c3c(cccc31)C1C[C@@H](C(=O)O[C@H]3CC[C@@H](C)CC3)CN(C)C1C2` (some centres not stated), for which the -Log KB worked out at 7.69.

The molecule `CN1C[C@H](C(=O)OC2CCCCC2)CC2c3cccc4[nH]cc(c34)CC21` (some centres not stated) displayed a -Log KB of 8.05.

Turning to `CC1CCCC(C)C1OC(=O)[C@@H]1CC2c3cccc4c3c(cn4C(C)C)CC2N(C)C1` (some centres not stated), the -Log KB amounted to 7.32.

In the case of `CC(C)n1cc2c3c(cccc31)C1C[C@@H](C(=O)OC3CCCCC3O)CN(C)C1C2` (some centres not stated), the -Log KB amounted to 9.47.

Molecule `CC(C)n1cc2c3c(cccc31)C1C[C@@H](C(=O)OC3CCC(=O)CC3)CN(C)C1C2` (some centres not stated) displayed a -Log KB of 10.

For the molecule `CC(C)n1cc2c3c(cccc31)C1C[C@@H](C(=O)OC3CCC3)CN(C)C1C2` (some centres not stated), the -Log KB is 8.22.

`CC(C)n1cc2c3c(cccc31)C1C[C@@H](C(=O)OC3CCCCC3=O)CN(C)C1C2` (some centres not stated) had a -Log KB of 9.31.

On to `CC(C)N1C[C@H](C(=O)OC2CCCCC2)CC2c3cccc4c3c(cn4C(C)C)CC21` (some centres not stated), for which the -Log KB was 6.42.

In the case of `CCC(CC)n1cc2c3c(cccc31)C1C[C@@H](C(=O)OC3CCCCC3)CN(C)C1C2` (some centres not stated), the -Log KB came to 7.31.

`CC(C)n1cc2c3c(cccc31)C1C[C@@H](C(=O)OC3CCCC3)CN(C)C1C2` (some centres not stated): the -Log KB was found to be 8.91.

On to `CC(C)n1cc2c3c(cccc31)C1C[C@@H](C(=O)OC3CCCCC3)CN(C)C1C2` (some centres not stated), for which the -Log KB came to 8.67.

The molecule `CC(C)n1cc2c3c(cccc31)C1C[C@@H](C(=O)OC3CCCCC3)CNC1C2` (some centres not stated) yielded a -Log KB of under 6.

As to `CC(C)n1cc2c3c(cccc31)C1C[C@@H](C(=O)OC3CCOCC3)CN(C)C1C2` (some centres not stated), the -Log KB turned out to be 9.86.

Regarding `CC(C)n1cc2c3c(cccc31)C1C[C@@H](C(=O)OC3CCC(O)CC3)CN(C)C1C2` (some centres not stated), the -Log KB is 10.2.

Turning to `CN1C[C@H](C(=O)OC2CCCCC2)CC2c3cccc4c3c(cn4C)CC21` (some centres not stated), the -Log KB came out at 8.12.

As for `CN1C[C@H](C(=O)OC2CCCCC2)CC2c3cccc4c3c(cn4Cc3ccccc3)CC21` (some centres not stated), the -Log KB stood at 6.52.

With `CC(C)n1cc2c3c(cccc31)C1C[C@@H](C(=O)OC3CCCCCC3)CN(C)C1C2` (some centres not stated), the -Log KB was 7.73.

With `CCCCN1C[C@H](C(=O)OC2CCCCC2)CC2c3cccc4c3c(cn4C(C)C)CC21` (some centres not stated), the -Log KB was 7.4.
